# Screening results deposited in PubChem by several laboratories.
# TLR9-MyD88 inh = TLR9-MyD88 interaction inhibition; CHO BLA complementation TLR9-MyD88, CCF4 FRET ratio; AID 504734; inhibition, % at 4.98 µM; actives 0.21% (n = 340,000); Q9NR96+Q99836;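 active means inhibition above the mean over all tested compounds plus 3 SD, cut at about 21% in these data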
# TLR4 MyD88 comp = inhibitors of human TLR4-MyD88 binding. HeLa CL3-4 TLR4/MyD88 BLA complementation, FRET ratio. inhibition, % at 8.4 µM. actives 0.18% (n = 200,000). AID 861. O00206+Q99836; in the data active means inhibition above about 25%
# Target sequence (O00206 whole entry, looked up): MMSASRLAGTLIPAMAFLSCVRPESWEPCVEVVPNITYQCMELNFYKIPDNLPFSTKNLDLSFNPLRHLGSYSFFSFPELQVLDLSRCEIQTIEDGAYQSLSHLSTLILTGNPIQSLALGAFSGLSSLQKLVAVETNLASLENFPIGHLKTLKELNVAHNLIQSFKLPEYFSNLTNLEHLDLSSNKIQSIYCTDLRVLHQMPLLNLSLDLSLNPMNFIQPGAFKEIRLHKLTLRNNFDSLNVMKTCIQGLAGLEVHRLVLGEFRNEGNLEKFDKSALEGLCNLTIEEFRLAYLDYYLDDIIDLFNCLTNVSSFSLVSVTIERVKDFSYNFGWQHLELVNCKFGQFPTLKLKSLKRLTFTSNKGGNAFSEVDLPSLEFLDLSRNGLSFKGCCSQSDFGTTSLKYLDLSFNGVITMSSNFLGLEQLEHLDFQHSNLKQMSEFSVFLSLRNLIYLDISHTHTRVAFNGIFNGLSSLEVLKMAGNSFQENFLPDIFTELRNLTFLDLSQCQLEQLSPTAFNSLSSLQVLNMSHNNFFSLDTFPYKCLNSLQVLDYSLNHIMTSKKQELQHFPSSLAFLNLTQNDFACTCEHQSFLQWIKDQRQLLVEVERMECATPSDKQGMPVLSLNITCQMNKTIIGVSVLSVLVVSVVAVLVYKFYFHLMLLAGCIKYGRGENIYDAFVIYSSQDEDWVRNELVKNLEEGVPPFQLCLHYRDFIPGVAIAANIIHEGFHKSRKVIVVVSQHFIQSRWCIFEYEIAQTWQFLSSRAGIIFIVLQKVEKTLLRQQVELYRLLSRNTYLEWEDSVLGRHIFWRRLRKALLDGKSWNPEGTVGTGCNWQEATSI
# Target sequence (Q99836 whole entry, looked up): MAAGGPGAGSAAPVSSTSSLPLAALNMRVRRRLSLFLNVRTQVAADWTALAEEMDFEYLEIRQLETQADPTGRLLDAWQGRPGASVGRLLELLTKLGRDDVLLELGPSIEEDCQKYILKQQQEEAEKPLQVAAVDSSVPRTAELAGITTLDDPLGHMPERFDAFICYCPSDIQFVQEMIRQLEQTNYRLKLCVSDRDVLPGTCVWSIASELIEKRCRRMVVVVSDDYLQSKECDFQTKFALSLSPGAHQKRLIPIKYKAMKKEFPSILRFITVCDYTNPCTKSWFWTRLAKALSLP
# CHOP inhibitor = inhibitors of CHOP induction in ER stress response; CHO-K1 CHOP-promoter luciferase, tunicamycin-induced, 15-18 h; inhibition, % at 10 µM; actives 3.8% (n = 220,000);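 active means compounds that reduced the stress-induced luciferase reporter signal by more than about 70% of percent inhibition, limit read from the data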
# CHOP UPR activ = apoptotic UPR (CHOP) activation. CHO-CHOP luciferase reporter, luminescence; percent of tunicamycin response over DMSO baseline. activation, % at 10 µM. actives 0.34% (n = 330,000);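 active means at 10 µM dose, activation of 40% or more, normalized to positive control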
#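 measured by = luciferase luminescence | assay system = CHO-CHOP cells, stable luciferase reporter of PERK-eIF2a-CHOP signalling | amount = 500 reporter cells seeded per well | timing = 6 h compound exposure at 37 °C after overnight seeding | controls = positive tunicamycin 10 µg/mL, negative DMSO alone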
# XBP1 UPR activ = activators of adaptive arm of unfolded protein response (XBP1); actives 0.33% (n = 330,000); AID 463104; activation, % at 20 µM; CHO-XBP1 luciferase reporter, IRE1-XBP1 UPR activation, luminescence; percent of tunicamycin response, DMSO as zero;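 active means versus positive control, 20 µM dose yields 30% or more activation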
#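 Material: CHO-XBP1 cells stably carrying IRE1-XBP1-driven luciferase reporter | Medium: F12 with 10% serum | Compound dosing: 20 µM single concentration, DMSO 1% | Incubation: Overnight seeding at 37 °C, 6 h compound treatment at 37 °C | Detection: Steady-Glo luminescence read | Read-out basis: % activation of reporter signal versus tunicamycin and DMSO controls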
# NOD2-RIPK2 inh = blocks binding of human NOD2 to RIPK2; O43353; CHO BLA complementation NOD2-RIPK2, CCF4 ratio; actives 0.38% (n = 360,000); inhibition, % at 4.98 µM; in the data active means inhibition above about 21%
# Numbers stand for hits; 0 = inactive; - = not tested or not shown. This excerpt belongs to a sample that is enriched for hits.
SMILES,TLR9-MyD88 inh,TLR4 MyD88 comp,CHOP inhibitor,CHOP UPR activ,XBP1 UPR activ,NOD2-RIPK2 inh
COc1ccccc1-n1c(SCC(=O)c2ccc(O)cc2O)nc2cc([N+](=O)[O-])ccc21,0,0,0,0,0,0
N#CC1=C(SCC(=O)NC2CC2)NC(=O)C(C#N)C12CCCCC2 (stereo not drawn),0,0,0,0,0,0
Cc1ccc(C(=O)CC(=O)COc2ccc(Cl)cc2)cc1,0,0,93,0,0,0
Cc1ccc(C(=O)O/N=C(\N)c2ccc(Br)cc2)cc1,0,0,71.7,0,0,0
CC(CCc1ccccc1)NC(=O)COC(=O)c1ccc(S(C)(=O)=O)c([N+](=O)[O-])c1 (stereo not drawn),0,0,101,0,0,0
COc1ccc(C(O)c2nc(-c3cccc(NC(C)=O)c3)cs2)cc1 (stereo not drawn),-,-,-,-,-,0
O=C1c2ccccc2C(=O)C2OC12 (stereo not drawn),-,-,-,66,0,-
CC1(C(=O)NS(=O)(=O)c2cccc(OC(F)F)c2)CCN1C(=O)CC(c1ccccc1)c1ccccc1 (stereo not drawn),-,-,-,-,-,0
O=C(c1ccco1)N1C(=O)c2cccc3c(S(=O)(=O)N4CCCC4)ccc1c23,0,0,74,0,0,0
O=C(O)c1ccccc1C(=O)c1ccc(F)c(F)c1,0,-,-,-,-,0
O=C(CSc1cccc(C(F)(F)F)c1)Nc1ccc(Cl)cc1Cl,0,0,83.0,0,0,0
COc1ccc(NC(=O)Cn2nc(C(=O)O)c3ccccc3c2=O)cc1Cl,0,-,-,0,0,0
Cc1ccccc1S(=O)(=O)NCC1CCCO1 (stereo not drawn),0,-,-,0,0,-
C=CC[n+]1c(-c2ccc(OCC)cc2)csc1NNC(=O)Nc1ccccc1,0,0,72.5,0,0,0
O=C(COc1ccc(Cl)cc1)Nc1ccc(N2CCN(C(=O)c3ccco3)CC2)cc1,0,0,74,0,0,0
COc1cc(C(C)=O)ccc1OCC(=O)NCc1ccccc1CN1CCCC1,0,-,-,-,-,0
CN(C)c1ccc(N/C(N)=N/c2nc(C(F)(F)F)cc(C(F)(F)F)n2)cc1,0,0,85,0,0,0
Clc1ccc(CSc2nnc(CNc3cccc(Cl)c3)o2)cc1,0,0,93,0,0,0
Cc1ccc(NS(=O)(=O)c2cc([N+](=O)[O-])ccc2NNC(=S)Nc2cc(C)ccc2C)c(C)c1,0,0,89,0,0,0
NS(=O)(=O)c1ccc(N=Nc2ccc(O)c3ncccc23)cc1,0,-,-,0,0,0
O=C(NCC(c1cccs1)N1CCOCC1)c1ccccc1NS(=O)(=O)c1cc([N+](=O)[O-])ccc1Cl (stereo not drawn),0,0,0,0,0,0
CCOc1ccc(C(=O)Nc2cc(-c3nc4ccccc4[nH]3)ccc2C)cc1[N+](=O)[O-],0,0,0,0,0,0
CCc1cc2c(=O)nc3n(c2s1)Cc1ccccc1/C3=C(/O)c1cccc([N+](=O)[O-])c1,0,0,0,0,0,0
Brc1ccc(C2Nc3cccc4cccc(c34)N2)cc1,0,-,-,-,-,0
O=C(Oc1ccc2cc(Br)ccc2c1)N1CCCCCC1,-,0,85,0,0,-
SMILES,TLR9-MyD88 inh,TLR4 MyD88 comp,CHOP inhibitor,CHOP UPR activ,XBP1 UPR activ,NOD2-RIPK2 inh
CNc1oc(-c2ccc(Cl)cc2)nc1P(=O)(c1ccccc1)c1ccccc1,0,0,71,0,0,0
COC(=O)C1=C(C)N=C2SC(C#N)=C(N)N2C1c1cc(OC)c(OC)c(OC)c1 (stereo not drawn),0,0,0,0,0,0
CCOC(=O)C1=C(N)c2ccccc2CC1C1CCCC1 (stereo not drawn),0,-,91,0,0,0
Cc1ccc(CN=c2c([N+](=O)[O-])nn(-c3cccc(Cl)c3)n2O)cc1,0,0,84,0,0,0
COc1ccc(C(NC(=O)C2CCN(Cc3ccc(Oc4ccccc4)cc3)CC2)c2ccccc2C)cn1 (stereo not drawn),-,-,-,-,-,0
c1ccc(-c2nnc(C(c3ccccc3)c3ccccc3)o2)cc1,0,0,0,0,0,0
CCOC(=O)/C(=N\Nc1cc(Cl)ccc1Cl)N1CC(C)OC(C)C1 (stereo not drawn),0,-,0,0,0,0
CC(C)CC(=O)CN1C(=O)C2(OCCO2)c2ccccc21,0,0,74.5,0,0,0
O=C(c1ccccc1)c1cc(-c2ccccc2)on1,0,0,92.6,0,0,0
Cc1cccc(NC(=O)c2cc(NC(=O)C3CCCCC3C(=O)O)ccc2N2CCCCC2)c1 (stereo not drawn),0,0,77,0,0,0
Cc1cc(C)cc(NC(=O)COC(=O)CCC2CCCC2)c1,0,-,-,0,0,0
CC1CC(C)CN(C(=O)c2ccc3c(c2)N(Cc2ccccc2)CCS3)C1 (stereo not drawn),0,0,73,0,0,0
O=C(c1ccccc1)c1nn(-c2ccc(Cl)cc2)c(=O)cc1C(F)(F)F,0,0,89.8,0,0,0
COc1cc(OC)cc(C(=O)Nc2nnc(NC(=S)Nc3ccccc3)s2)c1,0,0,108,0,0,0
CCOC(=O)c1c(NC(=S)NC)sc2c1CC(C)(C)SC2,0,0,95,0,0,0
CCOC(=O)c1[nH]c(C)c(C(=O)OCC(=O)N(Cc2ccccc2)C(C)C)c1C,0,-,-,0,0,0
CCOC(=O)/C(=N\Nc1ccccc1Cl)N1CC(C)OC(C)C1 (stereo not drawn),0,-,70,0,0,0
Cc1cc(=O)[nH]c(NN=C2CCC(C(C)(C)C)CC2)n1 (stereo not drawn),0,0,82.1,0,0,0
Cc1ccc(NC2=C(Cl)C(=O)OC2OC(=O)c2ccccc2)c(C)c1 (stereo not drawn),0,0,73.7,0,0,0
CC(=O)Nc1cccc(N(C)S(C)(=O)=O)c1,0,0,0,0,0,0
COc1ccc(-c2nc(C#N)c(NCCc3ccccc3)o2)cc1,0,0,90,0,0,0
O=C1C2C(C(=O)N1/N=C/c1cccc([N+](=O)[O-])c1)C1C=CC2C12CC2 (stereo not drawn),0,0,0,0,0,0
COc1ccc(-c2cc(=O)oc3c(C)c(OC(C)C(C)=O)ccc23)cc1 (stereo not drawn),0,-,-,0,0,0
O=C(Cn1nnc(-c2ccc(Cl)cc2)n1)NC1CC2CCC1C2 (stereo not drawn),0,0,0,0,0,0
Cc1ccc(C(=O)CCC(=O)Nc2ccccc2C)c(C)c1,0,-,-,0,0,0
CCCC(C)C(=O)Nc1nc(C)c(-c2csc(Nc3ccccc3OC)n2)s1 (stereo not drawn),0,0,0,0,0,0
CC1=CC(C)(C)N(C(=O)C(C)N2C(=O)c3ccccc3C2=O)c2c(C)cc(C)cc21 (stereo not drawn),-,0,105,-,-,-
CC(C)(CC(=O)N1CCN(c2ccc(Cl)cc2)CC1)CC1=NS(=O)(=O)c2ccccc2N1,0,0,71,0,0,0
CC(=O)Nc1ccccc1/C=C/c1ccc2c(C)ccc(O)c2n1,0,0,0,0,0,0
CCOC(=O)C1(C)CCCN1C(=O)c1ccc(N(C)C)cc1 (stereo not drawn),-,-,-,-,-,0
